Test results taken from ChEMBL document CHEMBL5058577, “EUbOPEN Chemogenomics Library 2 (Multiplex)” (2022).

Test system: U2OS
Experiment: Multiplex assay against U2OS
Assay type: toxicity, cell-based
Conditions: human
Method in brief: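 Live cells were stained at seeding with Hoechst33342, BioTracker Green Microtubule Cytoskeleton Dye, MitoTracker Red and Annexin V Alexa Fluor 680. Following compound addition, they were imaged on a CQ1 microscope at 37°C and 5% CO2 and gated by CellPathfinder machine learning into Hoechst high-intensity objects or normal cells, with normal cells split into healthy, pyknosed or fragmented nuclei and pyknosed cells into mitotic or apoptotic. Tubulin, mitochondrial-mass and membrane-permeability phenotypes are per cents of healthy-nucleus cells.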

[1] = 12 h, 1 µM, compound concentration 1 uM, replicate 1
[2] = 12 h, 1 µM, compound concentration 1 uM, replicate 2
[3] = 12 h, 10 µM, compound concentration 10 uM, replicate 1
[4] = 12 h, 10 µM, compound concentration 10 uM, replicate 2
[5] = 24 h, 1 µM, compound concentration 1 uM, replicate 1
[6] = 24 h, 1 µM, compound concentration 1 uM, replicate 2
[7] = 24 h, 10 µM, compound concentration 10 uM, replicate 1
[8] = 24 h, 10 µM, compound concentration 10 uM, replicate 2
[9] = 48 h, 1 µM, compound concentration 1 uM, replicate 1
[10] = 48 h, 1 µM, compound concentration 1 uM, replicate 2
[11] = 48 h, 10 µM, compound concentration 10 uM, replicate 1
[12] = 48 h, 10 µM, compound concentration 10 uM, replicate 2

Cc1ccc(OCC(O)C(C)NC(C)C)c2c1CCC2.Cl (stereo unspecified)
Population Apoptotic (%) [1]: 63%
Population Fragmented Nuclei (%) [1]: 19%
Population Healthy Nuclei (%) [1]: 66%
Population Hoechst High Intensity Objects (%) [1]: 2%
Population Membrane Permeable-Phenotype (%) [1]: 8%
Population Mitochondria Different-Phenotype (%) [1]: 3%
Population Mitotic Cells (%) [1]: 36%
Population Normal (%) [1]: 97%
Population Pyknosed Nuclei (%) [1]: 13%
Population Tubulin-Different-Phenotype (%) [1]: 4%
Total Cell Count [1]: 222
Population Apoptotic (%) [2]: 90%
Population Fragmented Nuclei (%) [2]: 11%
Population Healthy Nuclei (%) [2]: 79%
Population Hoechst High Intensity Objects (%) [2]: 1%
Population Membrane Permeable-Phenotype (%) [2]: 7%
Population Mitochondria Different-Phenotype (%) [2]: 2%
Population Mitotic Cells (%) [2]: 9%
Population Normal (%) [2]: 98%
Population Pyknosed Nuclei (%) [2]: 8%
Population Tubulin-Different-Phenotype (%) [2]: 2%
Total Cell Count [2]: 129
Population Apoptotic (%) [3]: 61%
Population Fragmented Nuclei (%) [3]: 30%
Population Healthy Nuclei (%) [3]: 52%
Population Hoechst High Intensity Objects (%) [3]: 5%
Population Membrane Permeable-Phenotype (%) [3]: 14%
Population Mitochondria Different-Phenotype (%) [3]: 17%
Population Mitotic Cells (%) [3]: 38%
Population Normal (%) [3]: 94%
Population Pyknosed Nuclei (%) [3]: 16%
Population Tubulin-Different-Phenotype (%) [3]: 8%
Total Cell Count [3]: 215
Population Apoptotic (%) [4]: 80%
Population Fragmented Nuclei (%) [4]: 11%
Population Healthy Nuclei (%) [4]: 81%
Population Hoechst High Intensity Objects (%) [4]: 0%
Population Membrane Permeable-Phenotype (%) [4]: 9%
Population Mitochondria Different-Phenotype (%) [4]: 22%
Population Mitotic Cells (%) [4]: 20%
Population Normal (%) [4]: 99%
Population Pyknosed Nuclei (%) [4]: 7%
Population Tubulin-Different-Phenotype (%) [4]: 9%
Total Cell Count [4]: 137
Population Apoptotic (%) [5]: 88%
Population Fragmented Nuclei (%) [5]: 14%
Population Healthy Nuclei (%) [5]: 75%
Population Hoechst High Intensity Objects (%) [5]: 0%
Population Membrane Permeable-Phenotype (%) [5]: 5%
Population Mitochondria Different-Phenotype (%) [5]: 3%
Population Mitotic Cells (%) [5]: 11%
Population Normal (%) [5]: 100%
Population Pyknosed Nuclei (%) [5]: 10%
Population Tubulin-Different-Phenotype (%) [5]: 4%
Total Cell Count [5]: 255
Population Apoptotic (%) [6]: 93%
Population Fragmented Nuclei (%) [6]: 15%
Population Healthy Nuclei (%) [6]: 73%
Population Hoechst High Intensity Objects (%) [6]: 1%
Population Membrane Permeable-Phenotype (%) [6]: 3%
Population Mitochondria Different-Phenotype (%) [6]: 5%
Population Mitotic Cells (%) [6]: 6%
Population Normal (%) [6]: 98%
Population Tubulin-Different-Phenotype (%) [6]: 0%
Total Cell Count [6]: 155
Population Apoptotic (%) [7]: 82%
Population Fragmented Nuclei (%) [7]: 26%
Population Healthy Nuclei (%) [7]: 56%
Population Hoechst High Intensity Objects (%) [7]: 3%
Population Membrane Permeable-Phenotype (%) [7]: 10%
Population Mitochondria Different-Phenotype (%) [7]: 17%
Population Mitotic Cells (%) [7]: 17%
Population Normal (%) [7]: 96%
Population Pyknosed Nuclei (%) [7]: 17%
Population Tubulin-Different-Phenotype (%) [7]: 4%
Total Cell Count [7]: 230
Population Apoptotic (%) [8]: 92%
Population Fragmented Nuclei (%) [8]: 14%
Population Healthy Nuclei (%) [8]: 77%
Population Hoechst High Intensity Objects (%) [8]: 2%
Population Membrane Permeable-Phenotype (%) [8]: 12%
Population Mitochondria Different-Phenotype (%) [8]: 11%
Population Mitotic Cells (%) [8]: 7%
Population Normal (%) [8]: 97%
Population Pyknosed Nuclei (%) [8]: 8%
Population Tubulin-Different-Phenotype (%) [8]: 6%
Total Cell Count [8]: 172
Population Apoptotic (%) [9]: 88%
Population Fragmented Nuclei (%) [9]: 14%
Population Healthy Nuclei (%) [9]: 73%
Population Hoechst High Intensity Objects (%) [9]: 0%
Population Membrane Permeable-Phenotype (%) [9]: 6%
Population Mitochondria Different-Phenotype (%) [9]: 4%
Population Mitotic Cells (%) [9]: 11%
Population Normal (%) [9]: 99%
Population Pyknosed Nuclei (%) [9]: 12%
Population Tubulin-Different-Phenotype (%) [9]: 3%
Total Cell Count [9]: 377
Population Apoptotic (%) [10]: 80%
Population Fragmented Nuclei (%) [10]: 20%
Population Healthy Nuclei (%) [10]: 69%
Population Hoechst High Intensity Objects (%) [10]: 2%
Population Membrane Permeable-Phenotype (%) [10]: 5%
Population Mitochondria Different-Phenotype (%) [10]: 3%
Population Mitotic Cells (%) [10]: 20%
Population Normal (%) [10]: 97%
Population Pyknosed Nuclei (%) [10]: 10%
Population Tubulin-Different-Phenotype (%) [10]: 2%
Total Cell Count [10]: 202
Population Apoptotic (%) [11]: 82%
Population Fragmented Nuclei (%) [11]: 23%
Population Healthy Nuclei (%) [11]: 63%
Population Hoechst High Intensity Objects (%) [11]: 4%
Population Membrane Permeable-Phenotype (%) [11]: 12%
Population Mitochondria Different-Phenotype (%) [11]: 12%
Population Mitotic Cells (%) [11]: 17%
Population Normal (%) [11]: 95%
Population Pyknosed Nuclei (%) [11]: 13%
Population Tubulin-Different-Phenotype (%) [11]: 6%
Total Cell Count [11]: 306
Population Apoptotic (%) [12]: 77%
Population Fragmented Nuclei (%) [12]: 15%
Population Healthy Nuclei (%) [12]: 73%
Population Hoechst High Intensity Objects (%) [12]: 0%
Population Membrane Permeable-Phenotype (%) [12]: 7%
Population Mitochondria Different-Phenotype (%) [12]: 4%
Population Mitotic Cells (%) [12]: 22%
Population Normal (%) [12]: 99%
Population Pyknosed Nuclei (%) [12]: 11%
Population Tubulin-Different-Phenotype (%) [12]: 3%
Total Cell Count [12]: 246
